Laboratory results: ChEMBL document CHEMBL4725350, “2-Oxaadamant-1-yl Ureas as Soluble Epoxide Hydrolase Inhibitors: In Vivo Evaluation in a Murine Model of Acute Pancreatitis” (J Med Chem, 2020)
Calls of active or inactive are those of the source. No cut-off for these calls is given here.

Experiments:
[1] = Tmax in CD-1 mouse at 1 mg/kg, ip measured up to 24 hrs by LC-MS analysis; assay type: ADME, organism-based; settings: in vivo
In short: (§1)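 Single dose, 1 mg/kg, given to mice intravenously or intraperitoneally. Parameters are taken from the plasma concentration–time profile: T1/2, Tmax, Cmax, C0 (iv only), AUClast, AUCINF_obs, Vz and Cl. Bioavailability is derived from ip versus iv exposure.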

Mus musculus [2] = assay: Protection against cerulein-induced acute pancreatitis in C57BL/6J mouse assessed as reduction in MCP1 mRNA level at 30 mg/kg administered twice per day for 5 days followed by cerulein addition and measured 24 hrs post-last dose by Trisure-reagent based RT-PCR analysis; assay type: functional, organism-based; settings: time 6.0 day
In short: (§2)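 Pre-induction (prevention) protocol in C57BL/6J mice. Inhibitor is given ip at 30 mg/kg before cerulein induction of acute pancreatitis. Pancreatic mRNA of TNF-α, IL-1β, MCP-1 and ATF3 is compared with control and cerulein-only mice. Mean ± SEM, n = 5 per group.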

[3] = AUC (infinity) in CD-1 mouse at 1 mg/kg, iv measured up to 24 hrs by LC-MS analysis; assay type: ADME, organism-based; parameters: route intravenous, dose 1 mg/kg, time <=24; settings: in vivo; in short: as §1
Mus musculus [4] = assay: Protection against cerulein-induced acute pancreatitis in C57BL/6J mouse assessed as reduction in TNF-alpha mRNA level at 30 mg/kg administered 24 hrs post-cerulein addition and measured after 24 hrs by Trisure-reagent based RT-PCR analysis; assay type: functional, organism-based
In short: (§3)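 Post-induction (treatment) protocol in C57BL/6J mice. Acute pancreatitis is induced by several cerulein administrations, followed by ip sEH inhibitor at 3 or 30 mg/kg. Pancreatic mRNA of TNF-α, IL-1β, MCP-1 and ATF3 is quantified against control and cerulein-only groups. Mean ± SEM, n = 5 per group.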

[5] = Apparent volume of distribution in CD-1 mouse at 1 mg/kg, ip measured up to 24 hrs by LC-MS analysis; assay type: ADME, organism-based; settings: in vivo; in short: as §1
Mus musculus [6] = assay: Protection against cerulein-induced acute pancreatitis in C57BL/6J mouse assessed as reduction in edema at 30 mg/kg administered 24 hrs post-cerulein addition and measured after 24 hrs by H and E staining based histological analysis; assay type: functional, organism-based
In short: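 H&E-stained pancreas sections are scored for edema and inflammation. Groups are control, cerulein and cerulein plus inhibitor, in both the pre-induction and post-induction cerulein acute pancreatitis models in mice.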

Mus musculus [7] = assay: Protection against cerulein-induced acute pancreatitis in C57BL/6J mouse assessed as reduction in MCP1 mRNA level at 3 mg/kg administered 24 hrs post-cerulein addition and measured after 24 hrs by Trisure-reagent based RT-PCR analysis; assay type: functional, organism-based; in short: as §3
[8] = AUClast in CD-1 mouse at 1 mg/kg, iv measured up to 24 hrs by LC-MS analysis; assay type: ADME, organism-based; parameters: route intravenous, dose 1 mg/kg, time <=24; settings: in vivo; in short: as §1
Mus musculus [9] = assay: Protection against cerulein-induced acute pancreatitis in C57BL/6J mouse assessed as reduction in TNF-alpha mRNA level at 3 mg/kg administered 24 hrs post-cerulein addition and measured after 24 hrs by Trisure-reagent based RT-PCR analysis; assay type: functional, organism-based; in short: as §3
Mus musculus [10] = assay: Protection against cerulein-induced acute pancreatitis in C57BL/6J mouse assessed as reduction in ATF3 mRNA level at 30 mg/kg administered 24 hrs post-cerulein addition and measured after 24 hrs by Trisure-reagent based RT-PCR analysis; assay type: functional, organism-based; in short: as §3
[11] = Apparent volume of distribution in CD-1 mouse at 1 mg/kg, iv measured up to 24 hrs by LC-MS analysis; assay type: ADME, organism-based; settings: in vivo; in short: as §1
Mus musculus [12] = assay: Protection against cerulein-induced acute pancreatitis in C57BL/6J mouse assessed as reduction in ATF3 mRNA level at 30 mg/kg administered twice per day for 5 days followed by cerulein addition and measured 24 hrs post-last dose by Trisure-reagent based RT-PCR analysis; assay type: functional, organism-based; settings: time 6.0 day; in short: as §2
[13] = Acute toxicity in CD-1 mouse assessed as effect on behavior at 5 to 80 mg/kg, ip administered daily for 5 days; assay type: organism-based; settings: in vivo, 120 h, dose 5-80 mg/kg, time 5 day
In short: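 Mice received the compound intraperitoneally once a day for five consecutive days at 5, 10, 20 and 80 mg/kg. Acute toxicity was judged from body weight during treatment, apparent behaviour problems and the presence of petechiae.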

Mus musculus [14] = assay: Protection against cerulein-induced acute pancreatitis in C57BL/6J mouse assessed as reduction in ATF3 mRNA level at 3 mg/kg administered 24 hrs post-cerulein addition and measured after 24 hrs by Trisure-reagent based RT-PCR analysis; assay type: functional, organism-based; in short: as §3
[15] = Half life in CD-1 mouse at 1 mg/kg, iv measured up to 24 hrs by LC-MS analysis; assay type: ADME, organism-based; settings: in vivo; in short: as §1
[16] = Cmax in CD-1 mouse at 1 mg/kg, iv measured up to 24 hrs by LC-MS analysis; assay type: ADME, organism-based; parameters: route intravenous, dose 1 mg/kg, time <=24; settings: in vivo; in short: as §1
[17] = Half life in CD-1 mouse at 1 mg/kg, ip measured up to 24 hrs by LC-MS analysis; assay type: ADME, organism-based; settings: in vivo; in short: as §1
Homo sapiens = species on record: Homo sapiens; assay: Selectivity ratio of inhibition of recombinant human CYP2D6 to IC50 for inhibition of recombinant human soluble epoxide hydrolase
[18] = Selectivity ratio of inhibition of recombinant human CYP3A4 to IC50 for inhibition of recombinant mouse soluble epoxide hydrolase using 7-BFC as substrate
[19] = Selectivity ratio of inhibition of recombinant human CYP3A4 to IC50 for inhibition of recombinant mouse soluble epoxide hydrolase using DBF as substrate
[20] = target: T1, Bifunctional epoxide hydrolase 2 (Homo sapiens, UniProt P34913); assay: Inhibition of recombinant human soluble epoxide hydrolase using CMNPC as substrate preincubated for 5 mins followed by substrate addition and measured at 30 secs interval for 10 mins by fluorescence assay
T1 sequence (P34913 whole entry): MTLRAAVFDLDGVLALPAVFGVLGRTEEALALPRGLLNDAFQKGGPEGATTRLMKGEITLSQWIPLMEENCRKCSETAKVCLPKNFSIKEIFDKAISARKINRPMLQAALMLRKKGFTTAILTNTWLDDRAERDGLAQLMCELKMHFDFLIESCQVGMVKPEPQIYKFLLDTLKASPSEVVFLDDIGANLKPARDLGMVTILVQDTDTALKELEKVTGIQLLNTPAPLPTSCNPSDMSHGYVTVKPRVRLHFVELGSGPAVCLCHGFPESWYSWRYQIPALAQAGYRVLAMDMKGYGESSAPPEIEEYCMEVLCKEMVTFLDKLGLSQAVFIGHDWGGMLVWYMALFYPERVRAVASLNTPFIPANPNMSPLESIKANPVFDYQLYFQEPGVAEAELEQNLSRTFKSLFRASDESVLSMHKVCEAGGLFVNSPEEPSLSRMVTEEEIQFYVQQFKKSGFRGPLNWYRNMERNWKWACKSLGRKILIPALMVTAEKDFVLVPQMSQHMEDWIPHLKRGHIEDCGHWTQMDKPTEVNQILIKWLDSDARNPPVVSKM

[21] = Efflux ratio of apparent permeability across basolateral to apical side over apical to basolateral side in human Caco-2 cells at 10 uM measured after 2 hrs by LC-MS/MS analysis
[22] = Selectivity ratio of inhibition of recombinant human CYP2C19 to IC50 for inhibition of recombinant mouse soluble epoxide hydrolase
[23] = Apparent permeability across apical to basolateral side in human Caco-2 cells at 10 uM measured after 2 hrs by LC-MS/MS analysis; settings: caco-2, 2 h

## CC(C)S(=O)(=O)N1CCC(NC(=O)NC23CC4CC(CC(C4)O2)C3)CC1
[1]
  Tmax: 9.6 min
Mus musculus [2]
  Activity: Active
[3]
  AUC: 59.63 ng·h/mL
Mus musculus [4]
  Activity: Active
[5]
  Vz: 124.02 L/kg
Mus musculus [6]
  Activity: Active
Mus musculus [7]
  Activity: inactive
[8]
  AUClast: 59.1 ng·h/mL
Mus musculus [9]
  Activity: inactive
Mus musculus [10]
  Activity: Active
[11]
  Vz: 67.73 L/kg
Mus musculus [12]
  Activity: Active
[13]
  Activity: Non-Toxic
Mus musculus [14]
  Activity: inactive
[15]
  t1/2: 2.8 h
[16]
  Cmax: 108.33 ng/mL
[17]
  t1/2: 3.02 h

## CC(=O)N1CCC(NC(=O)NC23CC4CC(CC(C4)O2)C3)CC1
Homo sapiens
  Selectivity ratio: > 100
[18]
  Selectivity ratio: > 100
[19]
  Selectivity ratio: > 100
[20]
  IC50: 29.9 nM
[21]
  efflux ratio at 2 h, 10 µM: 4.3
[22]
  Selectivity ratio: > 100
[23]
  Papp: 2.24 ×10⁻⁶ cm/s
